Drawing on ChEMBL document CHEMBL1933057, “Pyrrole alkanoic acid derivatives as nuisance inhibitors of microsomal prostaglandin E2 synthase-1” (Eur J Med Chem, 2012), this text covers inhibition and IC50 for 49 molecules.

The source made the active and inactive calls. The rule behind the calls is not given here.

For experiment [1], the target named is T1, Prostaglandin E synthase (Homo sapiens) (UniProt O14684).
T1 sequence (whole entry): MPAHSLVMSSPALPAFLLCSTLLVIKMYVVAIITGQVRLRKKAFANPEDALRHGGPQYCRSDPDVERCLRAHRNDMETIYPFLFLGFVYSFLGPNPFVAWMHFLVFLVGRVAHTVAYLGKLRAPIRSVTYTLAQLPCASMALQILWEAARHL
The experiment can be described thus: Inhibition of human recombinant mPGES-1 in assessed as conversion of PGH2 into PGE2 at 1 uM at 20 degC after 5 mins by HPLC-UV analysis. Put shortly: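 Commercial microsomal human recombinant mPGES-1, diluted about 1:200 in phosphate buffer (50 mM sodium phosphate, 100 mM NaCl, 20% glycerol, pH 7.2). Compound in DMSO added to Tris buffer (50 mM, pH 7.2) with freshly dissolved 2.5 mM reduced glutathione, 5 min, then enzyme, 5 min preincubation at room temperature. PGH2 started reaction, 5 min at room temperature. PGE2 measured by online SPE-HPLC-UV at 195 nm. Reference incubations without enzyme gave non-enzymatic PGE2.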

Experiment [2] has as its target T1, Prostaglandin E synthase (Homo sapiens). The experiment is described as follows: Inhibition of mPGES-1 in human A549 cell microsomes assessed as conversion of PGH2 into PGE2 at 3.3 uM at 0 degC after 5 mins by HPLC-UV analysis. The note with it: Microsome. Put shortly: (§1)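 Enzyme source was microsomes from A549 cells. Compound was incubated with PGH2 substrate for 5 min at 0 °C. PGE2 formation was monitored by online solid phase extraction HPLC with UV detection. Values are means of at least two independent determinations.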

In experiment [3] the target is T2, Prostaglandin E synthase (Homo sapiens, UniProt O14684).
T2 sequence (O14684 whole entry): T1 sequence (whole entry)
The experiment can be described thus: Inhibition of mPGES-1. Put shortly:
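PGH2 was the substrate, and reactions ran for 5 min. One version used microsomes from A549 cells at 0 °C. The other used commercial microsomes containing human recombinant mPGES-1, at 20 °C or room temperature, in 50 mM Tris pH 7.2 with 2.5 mM GSH. PGE2 formed was measured by online solid-phase extraction HPLC with UV detection.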

The target of experiment [4] is T2, Prostaglandin E synthase. The experiment is described as follows: Inhibition of mPGES-1 in human A549 cell microsomes assessed as conversion of PGH2 into PGE2 at 0 degC after 5 mins by HPLC-UV analysis. More on the design: species or system Microsome. The essentials: as §1
The target in experiment [5] is T1, Prostaglandin E synthase (Homo sapiens). The experiment can be described thus: Inhibition of human recombinant mPGES-1 in assessed as conversion of PGH2 into PGE2 at 10 uM at 20 degC after 5 mins by HPLC-UV analysis in presence of 0.1% Triton X-100. Put shortly: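 Human recombinant mPGES-1 microsomes in Tris buffer (50 mM, pH 7.2) containing 2.5 mM glutathione, with 0.1% Triton X-100 added. Compound in DMSO, 5 min preincubation with enzyme at room temperature, then PGH2 substrate, 5 min reaction at 20 °C. PGE2 formed was quantified by online solid phase extraction HPLC with UV detection.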

Experiment [6] concerns the target T2, Prostaglandin E synthase. The experiment can be described thus: Inhibition of human recombinant mPGES-1 in assessed as conversion of PGH2 into PGE2 at 20 degC after 5 mins by HPLC-UV analysis. The essentials:
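Commercial microsomal human recombinant mPGES-1, diluted about 1:200 in phosphate buffer (50 mM sodium phosphate, 100 mM NaCl, 20% glycerol, pH 7.2). Compound in DMSO added to Tris buffer (50 mM, pH 7.2) with freshly dissolved 2.5 mM reduced glutathione, 5 min, then enzyme, 5 min preincubation at room temperature. PGH2 started reaction, 5 min at room temperature.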

As usually defined, the inhibition is the share of the control response that was lost under treatment. As usually defined, the IC50 is the midpoint of a concentration-inhibition curve. `CCCCCCCCCCCC(=O)c1c(C)c(CCC(=O)O)n(C)c1C`: the values for the inhibition in experiment [1] and in experiment [2] were 54% and 74%, respectively. In addition, the IC50 in experiment [3] came out at 800 nM; in experiment [4], 800 nM; in experiment [6], 670 nM. In experiment [5], the inhibition entry is “inactive”. With `Cc1c(C(=O)CCc2ccccc2)c(C)n(C)c1CCC(=O)O`, the inhibition result in experiment [1] and in experiment [2] was “inactive” in each case. Consider `CCCCCCCCCC(=O)c1c(C)c(CCC(=O)O)n(C)c1C`, for which the inhibition result in experiment [1] is “inactive”. The inhibition in experiment [2] worked out at 62%.

Take `CCCCCCCCCCCC(=O)c1c(C)c(CC(=O)O)n(-c2ccccc2)c1C`: the inhibition in experiment [1] turned out to be 23%. For the molecule `CC(C)c1ccc2c(c1)c(SC(C)(C)C)c(CC(C)(C)C(=O)O)n2Cc1ccc(Cl)cc1`, the inhibition in experiment [5] is 75%.

Turning to `CCCCCCCCCCCC(=O)c1c(C)c(CC(=O)O)n(C)c1C`, in experiment [1], the inhibition was 22%. The same measure, in the same setting: as for `CCCCCCCCCCCC(=O)c1c(C)c(CCC(=O)NS(=O)(=O)c2ccccc2)n(C)c1C`, the figure is 77%. `CCCC(=O)c1c(C)c(CCC(=O)O)n(C)c1C`: the inhibition result in experiment [1] and in experiment [2] was “inactive” each time. On to `CCCCCCCCCCCC(=O)c1c(C)c(CCC(=O)NN)n(C)c1C`, for which, in experiment [1], the inhibition turned out to be 35%. Turning to `CCCCCCOc1ccc(C(=O)c2c(C)c(CCC(=O)O)n(C)c2C)cc1`, the inhibition was determined as 32% in experiment [1] and 64% in experiment [2].

In the case of `CCCCCCCCCCCC(=O)c1cc(CC(=O)O)n(C)c1`, the inhibition entry in experiment [1] was “inactive”. For the molecule `Cc1c(C(=O)Cc2ccc(-c3ccccc3)cc2)c(C)n(C)c1CCC(=O)O`, in experiment [1], the inhibition entry is “inactive”.

As to `CCCCCCCCCCCC(=O)c1c(C)c(CCC(=O)O)n(Cc2ccc(C(=O)O)cc2)c1C`, the inhibition in experiment [1] is 27%. On the same count and under the same terms, the same measure for `CCCCCCCCCCCC(=O)c1c(C)c(C(=O)O)n(-c2ccccc2)c1C`: 99%. In the case of `CCCCCCCC(=O)c1c(C)c(CCC(=O)O)n(C)c1C`, the inhibition entry in experiment [1] was “inactive”. The inhibition in experiment [2] is 55%. On the same counts, the results for `Cc1c(C(=O)c2ccccc2)c(C)n(C)c1CCC(=O)O` are “inactive” and “inactive”. Regarding `CCCCCCCCCCCC(=O)c1cc(CCC(=O)O)n(C)c1`, the inhibition entry in experiment [1] was “inactive”.

On to `CCCCCCCCCCCC(=O)c1c(C)c(CCC(N)=O)n(C)c1C`, for which, in experiment [1], the inhibition came out at 39%.

Turning to `CCCCCCCCCCCC(=O)c1c(-c2ccccc2)c(CCC(=O)O)n(Cc2ccccc2)c1C`, the inhibition in experiment [1] was 64%. For `CCCCCCCOc1cccc(C(=O)c2c(C)c(CCC(=O)O)n(C)c2C)c1`, the inhibition entry in experiment [1] was “inactive”. For the same molecule, the inhibition in experiment [2] is 67%.

As for `CCCCCCCCCCCC(=O)c1c(C)c(CCC(=O)O)n(Cc2ccc(OC)cc2)c1C`, the inhibition in experiment [1] turned out to be 72%. For `CCCCCCCCCCCC(=O)c1c(C)c(CCC(=O)O)n(Cc2ccc(O)cc2)c1C`, in experiment [1], the inhibition is 53%. In the case of `CCCCCCC(Sc1nc(Cl)cc(NCc2ccc(-c3ccccc3)cc2)n1)C(=O)O` (stereo not drawn), the inhibition entry in experiment [5] was “inactive”. For `CCCCCCCCCCCC(=O)c1c(C)c(CCCC(=O)O)n(C)c1C`, the inhibition in experiment [1] came to 70%. Same read-out and setting: the same measure for `CCCCCCCCCCCC(=O)c1c(C)[nH]c(C(=O)O)c1C`: 62%.

With `CCCCCCCCCCCC(=O)c1c(C)c(CC(=O)O)n(Cc2ccccc2)c1C`, the inhibition in experiment [1] was 35%. As for `CCCCCCCCCCCC(=O)c1c(C)c(CCC(=O)NS(C)(=O)=O)n(C)c1C`, the inhibition in experiment [1] was 52%. Further, the inhibition entry in experiment [5] was “inactive”. Moreover, the IC50 in experiment [6] was 600 nM.

For `CCCCCCCCOc1ccccc1C(=O)c1c(C)c(CCC(=O)O)n(C)c1C`, the inhibition result in experiment [1] was “inactive”. Also, the inhibition in experiment [2] stood at 23%. Turning to `CCCCCCCCCCCC(=O)c1c(C)[nH]c(CC(=O)O)c1C`, the inhibition in experiment [1] was determined as 17%. As for `Cc1c(C(=O)c2cccc3ccccc23)c(C)n(C)c1CCC(=O)O`, the inhibition entry in experiment [1] and in experiment [2] was “inactive” throughout. As to `CCCCCCCCCCCC(=O)c1c(C)c(C(=O)O)n(C)c1C`, in experiment [1], the inhibition turned out to be 59%. `Cc1c(C(=O)c2ccc3ccccc3c2)c(C)n(C)c1CCC(=O)O`: the inhibition result in experiment [1] and in experiment [2] was “inactive” throughout. In the case of `CCCCCCCCCCCCCC(=O)c1c(C)c(CCC(=O)O)n(C)c1C`, the inhibition in experiment [1] is 91%; in experiment [2], 63%. On the same counts, the results for `CCCCCCCCCCCCCCCCCC(=O)c1c(C)c(CCC(=O)O)n(C)c1C` are 97% and “inactive”. `CCCCCCCCCCCC(=O)c1c(C)c(CCC#N)n(C)c1C`: in experiment [1], the inhibition amounted to 22%. Still for that read-out and setting: as for `CCCCCCCCCCCC(=O)c1c(C)[nH]c(CCC(=O)O)c1C`, the figure is 38%; as for `CCCCCCCCCCCC(=O)c1c(C)c(CCC(=O)O)n(Cc2ccccc2)c1C`, 62%; as for `CCCCCCCCCCCC(=O)c1cc(C(=O)O)n(C)c1`, “inactive”. On to `Cc1c(C(=O)c2ccc(-c3ccccc3)cc2)c(C)n(C)c1CCC(=O)O`, for which the inhibition entry in experiment [1] and in experiment [2] was “inactive” in each case. Turning to `CCCCCCCCCCCC(=O)c1c(C)c(CCC(=O)O)n(Cc2ccc(C)cc2)c1C`, the inhibition in experiment [1] worked out at 52%. On to `CCCCCCCCCCCC(=O)c1c(C)c(CCC(=O)O)n(Cc2ccc(C(N)=O)cc2)c1C`, for which the inhibition in experiment [1] came to 28%. Take `CCCCCCC(=O)c1c(C)c(CCC(=O)O)n(C)c1C`: the inhibition result in experiment [1] and in experiment [2] was “inactive” throughout. With `CCCCCCCCCCCC(=O)c1c(-c2ccccc2)c(CCC(=O)O)n(C)c1C`, the inhibition in experiment [1] is 90%. The inhibition result in experiment [5] was “inactive”. The 50% inhibitory concentration (IC50) in experiment [6] was found to be 140 nM.

In experiment [3], `CS(=O)(=O)Nc1ccc([N+](=O)[O-])cc1OC1CCCCC1` [NS-398] gave an IC50 of 10000 nM.

`CCCCCCCCCCCC(=O)c1c(C)c(CCC(=O)O)n(Cc2ccc(Cl)cc2)c1C`: the inhibition in experiment [1] turned out to be 78%. On the same count and under the same terms, the same measure for `CCCCCCCCCCCCc1c(C)c(C(=O)O)n(C)c1C`: 37%; for `CCCCCCCCCCCC(=O)c1c(C)c(C(=O)O)n(Cc2ccccc2)c1C`: 65%; for `CCCCCCCCCCCC(=O)c1c(C)c(CCC(=O)O)n(-c2ccccc2)c1C`: 65%.

For the molecule `CCCCCCCCCCCCCCCC(=O)c1c(C)c(CCC(=O)O)n(C)c1C`, the inhibition came to 97% in experiment [1] and 35% in experiment [2].
